Measured values: ChEMBL document CHEMBL1123841, “3-Carbonylacrylic derivatives as potential antimicrobial agents. Correlations between activity and reactivity toward cysteine” (J Med Chem, 1987)
≈ marks a conversion by molar mass, not a printed value.

Experiments:
[1] = Partition coefficient (logP); format: physicochemical; details: octanol/water
Method in brief: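 Octanol/water partition coefficient: some values measured experimentally by a standard literature procedure, with P = C_oct/C_H2O(1−α) correcting for ionization (α); the remaining values calculated by the method of Leo et al.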

Staphylococcus aureus = assay: Antimicrobial activity against Staphylococcus aureus(ATCC 6538) was determined; format: functional
Method in brief: (§1)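 MIC determined by serial dilution in liquid medium; values expressed as micromoles/milliliter.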

Streptococcus pyogenes = assay: Antimicrobial activity against Streptococcus pyogenes A(IVM P 134) was determined; format: functional; method in brief: as §1
Microsporum canis = assay: Antimicrobial activity against Microsporum canis(ATCC 11621) was determined; format: functional; method in brief: as §1

Row | logP [1] | MIC (Staphylococcus aureus) [µM] | MIC (Streptococcus pyogenes) [µM] | MIC (Microsporum canis) [µM] | Structure (SMILES)
1 | 1.94 | 1260 (≈ 222 µg/mL) | 30 (≈ 5.29 µg/mL) | 1000 (≈ 176 µg/mL) | O=C(O)/C=C/C(=O)c1ccccc1
2 | 2.44 | 18000 (≈ 3420 µg/mL) | 2000 (≈ 380 µg/mL) | – | C/C(=C\C(=O)O)C(=O)c1ccccc1
3 | 2.19 | > 15000 | 2000 (≈ 408 µg/mL) | 3200 (≈ 654 µg/mL) | C/C(=C/C(=O)O)C(=O)c1ccc(C)cc1
4 | 2.24 | 40 (≈ 7.61 µg/mL) | 10 (≈ 1.9 µg/mL) | 2.6 (≈ 0.495 µg/mL) | COC(=O)/C=C/C(=O)c1ccccc1
5 | 0.56 | 160 (≈ 30.6 µg/mL) | 42 (≈ 8.03 µg/mL) | 5 (≈ 0.956 µg/mL) | COC(=O)/C=C/C(=O)c1cccnc1
6 | 0.9 | – | 3800 (≈ 700 µg/mL) | – | CCCCC(=O)/C(C)=C(/C)C(=O)O
7 | 2.19 | 15000 (≈ 3060 µg/mL) | 2000 (≈ 408 µg/mL) | 3200 (≈ 654 µg/mL) | C/C(=C/C(=O)c1ccc(C)cc1)C(=O)O
8 | 3.9 | 80 (≈ 20.2 µg/mL) | 6 (≈ 1.51 µg/mL) | – | O=C(O)/C=C/C(=O)c1ccc(-c2ccccc2)cc1
9 | 2.74 | 50 (≈ 10.2 µg/mL) | 24 (≈ 4.9 µg/mL) | 50 (≈ 10.2 µg/mL) | COC(=O)/C=C/C(=O)c1ccc(C)cc1
10 | 2.44 | 1000 (≈ 190 µg/mL) | 13 (≈ 2.47 µg/mL) | 1000 (≈ 190 µg/mL) | Cc1ccc(C(=O)/C=C/C(=O)O)cc1
11 | 1.69 | > 16000 | 2200 (≈ 418 µg/mL) | 16000 (≈ 3040 µg/mL) | C/C(=C/C(=O)O)C(=O)c1ccccc1
12 | 1.49 | 40 (≈ 7.61 µg/mL) | 3 (≈ 0.571 µg/mL) | < 2 | COC(=O)/C=C\C(=O)c1ccccc1
13 | 2.4 | – | 320 (≈ 72.4 µg/mL) | – | CCCCCCCC(=O)/C(C)=C(/C)C(=O)O
14 | 4.4 | – | 10 (≈ 2.82 µg/mL) | – | CCCCCCCCCCCC(=O)/C(C)=C(/C)C(=O)O
15 | 2.94 | 16000 (≈ 3270 µg/mL) | 2000 (≈ 408 µg/mL) | 1200 (≈ 245 µg/mL) | C/C(=C\C(=O)c1ccc(C)cc1)C(=O)O
16 | 0.26 | 1000 (≈ 177 µg/mL) | 50 (≈ 8.86 µg/mL) | – | O=C(O)/C=C/C(=O)c1cccnc1
17 | 2.94 | 15000 (≈ 3060 µg/mL) | – | 3200 (≈ 654 µg/mL) | C/C(=C\C(=O)O)C(=O)c1ccc(C)cc1
